Measured values: ChEMBL document CHEMBL1125819, “Novel benzamides as selective and potent gastrokinetic agents. 2. Synthesis and structure-activity relationships of 4-amino-5-chloro-2-ethoxy-N-[[4-(4-fluorobenzyl)-2- morpholinyl]methyl] benzamide citrate (AS-4370) and related compounds” (J Med Chem, 1991)

How the values were obtained:
Rattus norvegicus [1] = experiment: Gastric emptying of phenol red semisolid meal in rats at the dose of 0.2 mg/kg administered perorally.; format: functional; conditions: route oral
Mus musculus [2] = experiment: Gastric emptying of phenol red semisolid meal in mouse at the dose of 0.5 mg/kg administered perorally.; format: functional; conditions: route oral
Summary of the method: (§1)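 Mice received oral test article in 0.5% tragacanth, four or five animals per dose. Emptying of a phenol red semisolid meal was expressed as percent enhancement over the mean of 0.5% tragacanth controls. Significance was tested by Duncan's multiple range test.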

Mus musculus [3] = experiment: Toxicity tested in mouse and expressed as number of dead mouse / number of mouse used after a dose of 1.0 g/kg perorally; + slight toxicity; format: organism-based; conditions: in vivo, po, 1000 mg/kg
Summary of the method: (§2)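 Male ddY mice (18–25 g), groups of 10, given test compound dissolved or suspended in 0.5% tragacanth solution at a single oral dose of 1.0 g/kg. Mortality observed over 7 days after dosing and scored as dead/used per group; + corresponds to 0–2/10 dead.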

Rattus norvegicus [4] = experiment: Gastric emptying of phenol red semisolid meal in rats at dose of 2.0 mg/kg, administered perorally.; format: functional; conditions: route oral
Rattus norvegicus [5] = experiment: Gastric emptying of resin solid meal in rats at the dose of 2.0 mg/kg administered perorally.; format: functional; conditions: route oral
Rattus norvegicus [6] = experiment: Gastric emptying of phenol red semisolid meal in rats at the dose of 0.5 mg/kg administered perorally.; format: functional; conditions: route oral
Mus musculus [7] = experiment: Gastric emptying of phenol red semisolid meal in mouse at the dose of 1.0 mg/kg administered perorally.; format: functional; conditions: route oral; summary of the method: as §1
Mus musculus [8] = experiment: Toxicity tested in mouse and expressed as number of dead mouse / number of mouse used after a dose of 1.0 g/kg perorally; ++ moderate toxicity; format: organism-based; conditions: in vivo, po, 1000 mg/kg; summary of the method: as §2
[9] = target: Serotonin 1 (5-HT1) receptor (Rattus norvegicus, UniProt P28564+P30940+P19327+P28565); experiment: Inhibitory activity against 5-hydroxytryptamine 1 receptor by 3H ligand binding experiments.; format: protein assay
Summary of the method: (§3)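 Competition binding on rat brain synaptic membranes at 10 mg wet tissue per assay, with compounds at 0.01–1000 μM. Radioligand and tissue: S1, [3H]serotonin, frontal cortex; S2, [3H]spiperone, frontal cortex; α1, [3H]WB-4101, whole brain; α2, [3H]clonidine, whole brain. Assays ended by rapid filtration and scintillation counting. IC50 was derived by probit analysis.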

Canis familiaris [10] = experiment: Compound was tested for anti-apomorphine effect in 2 dogs and the vomiting frequency expressed at a dose of 1.0 mg/kg perorally.; format: functional, Canis lupus familiaris; conditions: route oral
Summary of the method: (§4)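 Dogs received oral test article, then were challenged with apomorphine, and vomiting frequency was counted; saline controls were run. ED50 with 95% confidence limits was derived by probit analysis. Significance versus control was tested by Student's t test.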

[11] = target: T1, Adrenergic receptor alpha-1 (Rattus norvegicus, UniProt P15823+P23944+P43140); experiment: Inhibitory activity against Alpha-1 adrenergic receptor by 3H ligand binding experiments.; format: protein assay; summary of the method: as §3
T1 sequence (P15823 whole entry): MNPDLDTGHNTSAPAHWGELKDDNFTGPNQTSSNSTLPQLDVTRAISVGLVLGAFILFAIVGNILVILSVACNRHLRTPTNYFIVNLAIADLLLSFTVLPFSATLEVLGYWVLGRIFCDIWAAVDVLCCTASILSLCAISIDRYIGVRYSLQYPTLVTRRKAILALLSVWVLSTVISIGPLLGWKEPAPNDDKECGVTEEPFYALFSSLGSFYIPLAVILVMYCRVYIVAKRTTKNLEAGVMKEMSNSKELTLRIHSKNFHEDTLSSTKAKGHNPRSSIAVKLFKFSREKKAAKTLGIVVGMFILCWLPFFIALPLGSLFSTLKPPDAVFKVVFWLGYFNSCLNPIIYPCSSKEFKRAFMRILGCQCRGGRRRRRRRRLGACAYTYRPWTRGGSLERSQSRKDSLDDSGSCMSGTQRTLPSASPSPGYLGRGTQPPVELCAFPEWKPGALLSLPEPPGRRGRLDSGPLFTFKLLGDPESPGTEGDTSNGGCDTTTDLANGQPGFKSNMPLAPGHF
T1 sequence (P23944 whole entry): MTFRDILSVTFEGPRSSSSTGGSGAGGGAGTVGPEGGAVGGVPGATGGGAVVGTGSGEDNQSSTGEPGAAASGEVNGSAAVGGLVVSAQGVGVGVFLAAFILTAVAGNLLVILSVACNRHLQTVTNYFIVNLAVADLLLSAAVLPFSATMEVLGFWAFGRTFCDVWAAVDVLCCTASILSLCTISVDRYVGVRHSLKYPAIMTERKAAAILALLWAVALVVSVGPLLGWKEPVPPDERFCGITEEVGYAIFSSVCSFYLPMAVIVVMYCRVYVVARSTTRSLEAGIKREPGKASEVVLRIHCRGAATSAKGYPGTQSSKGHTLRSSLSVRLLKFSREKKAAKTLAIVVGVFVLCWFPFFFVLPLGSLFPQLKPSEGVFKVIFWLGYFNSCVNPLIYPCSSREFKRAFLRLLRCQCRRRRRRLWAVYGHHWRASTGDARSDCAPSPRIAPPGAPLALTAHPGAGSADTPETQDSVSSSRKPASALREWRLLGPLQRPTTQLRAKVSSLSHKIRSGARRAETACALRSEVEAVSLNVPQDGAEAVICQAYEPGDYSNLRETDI
T1 sequence (P43140 whole entry): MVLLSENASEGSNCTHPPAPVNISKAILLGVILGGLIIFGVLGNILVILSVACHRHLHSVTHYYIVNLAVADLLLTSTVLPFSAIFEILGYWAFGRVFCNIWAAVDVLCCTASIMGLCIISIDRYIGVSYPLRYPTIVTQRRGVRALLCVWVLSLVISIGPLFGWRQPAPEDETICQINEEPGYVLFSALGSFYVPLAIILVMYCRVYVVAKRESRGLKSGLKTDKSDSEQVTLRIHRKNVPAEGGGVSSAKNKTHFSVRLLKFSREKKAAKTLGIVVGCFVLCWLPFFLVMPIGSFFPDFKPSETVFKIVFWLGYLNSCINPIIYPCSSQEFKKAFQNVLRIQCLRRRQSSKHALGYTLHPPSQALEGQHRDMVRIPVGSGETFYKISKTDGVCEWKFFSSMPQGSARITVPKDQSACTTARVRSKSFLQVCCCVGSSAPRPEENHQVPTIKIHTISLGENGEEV

Canis familiaris [12] = organism: Canis familiaris; experiment: Effective dose required to inhibit 50% of apomorphine effect; format: functional; conditions: Canis lupus familiaris; summary of the method: as §4
Canis familiaris [13] = experiment: Compound was tested for anti-apomorphine effect in 8 dogs and the vomiting frequency expressed at a dose of 10.0 mg/kg perorally.; format: functional, Canis lupus familiaris; conditions: route oral; summary of the method: as §4
[14] = target: T2, Adrenergic receptor alpha-2 (Rattus norvegicus, UniProt P22086+P19328+P22909); experiment: Inhibitory activity against alpha-2 adrenergic receptor by 3H ligand binding experiments.; format: protein assay
T2 sequence (P22086 whole entry): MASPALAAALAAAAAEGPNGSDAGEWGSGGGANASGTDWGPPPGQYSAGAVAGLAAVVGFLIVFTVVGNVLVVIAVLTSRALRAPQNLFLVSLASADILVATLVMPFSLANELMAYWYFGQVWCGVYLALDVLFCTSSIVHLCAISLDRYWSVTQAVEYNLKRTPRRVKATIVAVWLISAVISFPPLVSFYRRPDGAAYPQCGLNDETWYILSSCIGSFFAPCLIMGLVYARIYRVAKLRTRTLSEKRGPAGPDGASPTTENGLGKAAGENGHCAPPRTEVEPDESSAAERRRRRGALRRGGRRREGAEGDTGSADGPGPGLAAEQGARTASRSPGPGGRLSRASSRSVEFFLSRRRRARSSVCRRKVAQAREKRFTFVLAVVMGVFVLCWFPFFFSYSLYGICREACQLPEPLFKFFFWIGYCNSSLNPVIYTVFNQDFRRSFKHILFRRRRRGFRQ
T2 sequence (P19328 whole entry): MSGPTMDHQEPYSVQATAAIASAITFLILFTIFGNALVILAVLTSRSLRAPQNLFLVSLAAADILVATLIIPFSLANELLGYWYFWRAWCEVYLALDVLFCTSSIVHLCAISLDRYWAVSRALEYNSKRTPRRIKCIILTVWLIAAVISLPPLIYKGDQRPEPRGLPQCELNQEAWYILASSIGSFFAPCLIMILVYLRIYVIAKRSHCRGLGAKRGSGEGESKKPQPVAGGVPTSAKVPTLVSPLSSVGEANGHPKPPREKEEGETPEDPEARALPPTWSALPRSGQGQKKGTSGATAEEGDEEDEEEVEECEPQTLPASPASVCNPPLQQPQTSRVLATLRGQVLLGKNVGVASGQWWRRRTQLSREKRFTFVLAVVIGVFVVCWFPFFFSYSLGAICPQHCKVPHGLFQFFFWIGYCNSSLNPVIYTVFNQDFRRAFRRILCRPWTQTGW
T2 sequence (P22909 whole entry): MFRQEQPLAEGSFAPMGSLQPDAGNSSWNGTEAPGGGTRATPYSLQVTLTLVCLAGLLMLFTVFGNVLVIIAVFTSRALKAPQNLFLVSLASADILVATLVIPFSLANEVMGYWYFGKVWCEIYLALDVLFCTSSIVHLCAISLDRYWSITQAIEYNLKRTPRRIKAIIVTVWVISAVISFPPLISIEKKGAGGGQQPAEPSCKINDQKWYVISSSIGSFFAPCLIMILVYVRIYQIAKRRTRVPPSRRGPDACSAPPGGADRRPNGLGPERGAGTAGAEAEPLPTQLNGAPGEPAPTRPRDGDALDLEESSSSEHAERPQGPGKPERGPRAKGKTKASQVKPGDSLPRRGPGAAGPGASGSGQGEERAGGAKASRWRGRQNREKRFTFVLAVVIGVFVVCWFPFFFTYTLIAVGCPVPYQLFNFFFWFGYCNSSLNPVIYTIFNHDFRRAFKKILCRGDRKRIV

Canis familiaris [15] = experiment: Compound was tested for anti-apomorphine effect in 8 dogs and the vomiting frequency expressed at a dose of 1.0 mg/kg perorally.; format: functional, Canis lupus familiaris; conditions: route oral; summary of the method: as §4
D(2) dopamine receptor = D(2) dopamine receptor (Rattus norvegicus, UniProt P61169); experiment: Inhibitory activity against dopamine receptor D2 by 3H ligand binding experiments.
Summary of the method: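 Competition binding used rat striatal synaptic membranes (10 mg wet tissue per assay) with [3H]spiperone. Test compounds spanned 0.01–1000 μM. Assays were started by adding tissue and stopped by rapid glass-fibre filtration with ice-cold buffer washes. Filters were solubilised and radioactivity counted.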

[16] = target: Serotonin 2 (5-HT2) receptor (Rattus norvegicus, UniProt P30994+P08909+P14842); experiment: Inhibitory activity against 5-hydroxytryptamine 2 receptor by 3H ligand binding experiments.; format: protein assay

D(2) dopamine receptor, sequence (P61169 whole entry): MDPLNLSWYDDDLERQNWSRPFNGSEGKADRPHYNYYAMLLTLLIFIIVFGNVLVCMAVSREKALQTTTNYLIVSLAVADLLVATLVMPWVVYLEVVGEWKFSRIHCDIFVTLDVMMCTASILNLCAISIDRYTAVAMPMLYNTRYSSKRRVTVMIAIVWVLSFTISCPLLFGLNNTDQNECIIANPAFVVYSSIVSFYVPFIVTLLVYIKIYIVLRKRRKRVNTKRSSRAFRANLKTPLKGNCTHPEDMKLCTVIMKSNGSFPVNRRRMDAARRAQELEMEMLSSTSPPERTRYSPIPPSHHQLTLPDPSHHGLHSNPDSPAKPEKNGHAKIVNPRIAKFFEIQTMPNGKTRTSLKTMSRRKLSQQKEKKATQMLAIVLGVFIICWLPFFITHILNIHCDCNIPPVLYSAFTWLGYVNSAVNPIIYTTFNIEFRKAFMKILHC

Row | SMILES | GE (Rattus norvegicus [1]) [%] | GE (Mus musculus [2]) [%] | Acute toxicity (Mus musculus [3]) | GE (Rattus norvegicus [4]) [%] | GE (Rattus norvegicus [5]) [%] | GE (Rattus norvegicus [6]) [%] | GE (Mus musculus [7]) [%] | Acute toxicity (Mus musculus [8]) | IC50 [9] [µM] | Vomiting frequency (Canis familiaris [10]) | IC50 [11] [µM] | ED50 (Canis familiaris [12]) [mg/kg] | Vomiting frequency (Canis familiaris [13]) | IC50 [14] [µM] | Vomiting frequency (Canis familiaris [15]) | IC50 (D(2) dopamine receptor) [µM] | IC50 [16] [µM]
1 | COc1cc(N)c(Cl)cc1C(=O)NCC1CN(Cc2ccc(C#N)cc2)CCO1 (centres undefined) | 0 | 15 | slight toxicity | 49 | 36 | 21 | 44 | – | – | – | – | – | – | – | – | – | –
2 | CCOc1cc(N)c(Cl)cc1C(=O)NCC1CN(Cc2ccc(F)cc2F)CCO1 (centres undefined) | 0 | 83 | – | 76 | 76 | 42 | 89 | – | – | – | – | – | – | – | – | – | –
3 | CCOc1cc(N)c(Cl)cc1C(=O)NCC1CN(Cc2cccc(C(F)(F)F)c2)CCO1 (centres undefined) | 32 | 4 | slight toxicity | 58 | 22 | 37 | 21 | – | – | – | – | – | – | – | – | – | –
4 | CCOc1cc(N)c(Cl)cc1C(=O)NCC1CN(Cc2ccc(Cl)cc2)CCO1 (centres undefined) | 37 | 0 | slight toxicity | 63 | 65 | 50 | 21 | – | – | – | – | – | – | – | – | – | –
5 | COc1cc(N)c(Cl)cc1C(=O)NCC1CN(Cc2ccc(Cl)cc2)CCO1 (centres undefined) | – | – | – | 36 | – | – | – | moderate toxicity | – | – | – | – | – | – | – | – | –
6 | COc1cc(N)c(Cl)cc1C(=O)NC1CCN(CCCOc2ccc(F)cc2)CC1OC (centres undefined) [CISAPRIDE] | – | – | – | 47 | – | – | – | – | 4.47 | 6 | 0.11 | > 1 | – | – | – | – | –
7 | CCOc1cc(N)c(Cl)cc1C(=O)NCC1CN(Cc2ccc(F)cc2)CCO1.O=C(O)CC(O)(CC(=O)O)C(=O)O (centres undefined) [MOSAPRIDE CITRATE] | – | – | – | – | – | – | – | – | > 100 | – | > 100 | > 10 | 6.3 | > 10 | 6.4 | > 100 | > 100
8 | CCOc1cc(N)c(Cl)cc1C(=O)NCC1CN(Cc2ccc(F)cc2)CCO1 (centres undefined) [MOSAPRIDE] | 44 | 44 | – | 61 | 79 | 46 | 37 | Partially active | – | – | – | – | – | – | – | – | –
